Results as given in ChEMBL document CHEMBL3425440, “ent-Kaurane Diterpenoids from Chinese Liverworts and Their Antitumor Activities through Michael Addition As Detected in Situ by a Fluorescence Probe” (J Med Chem, 2015).

Experiments:
[1] = Cytotoxicity against human PC3 cells assessed as cell viability after 24 hrs by MTT assay; format: functional, cell-based; conditions: PC-3, 24 h
In short: (§1)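 Cells grown to about 50−70% confluence at 37 °C, 5% CO2, then exposed to compounds 24 h (DMSO vehicle control, cisplatin positive control). MTT (5 mg/mL stock) added for 4 h, formazan dissolved in DMSO, absorbance read at 570 nm. IC50 derived from percent viability; at least three independent experiments, mean ± SD.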

DU-145 = assay: Cytotoxicity against human DU145 cells assessed as cell viability after 24 hrs by MTT assay; format: functional, cell-based; conditions: DU-145, 24 h; in short: as §1
LNCaP = assay: Cytotoxicity against human LNCAP cells assessed as cell viability after 24 hrs by MTT assay; format: functional, cell-based; in short: as §1
[2] = Cytotoxicity against human RWPE1 cells assessed as cell viability after 24 hrs by MTT assay; format: cell-based; conditions: RWPE-1, 24 h; in short: as §1
MDA-MB-231 = assay: Cytotoxicity against human MDA-MB-231 cells assessed as cell viability after 24 hrs by MTT assay; format: functional, cell-based; conditions: MDA-MB-231, 24 h; in short: as §1
NCI-H1299 = assay: Cytotoxicity against human NCI-H1299 cells assessed as cell viability after 24 hrs by MTT assay; format: functional, cell-based; conditions: NCI-H1299, 24 h; in short: as §1
[3] = Cytotoxicity against human SKOV3 cells assessed as cell viability after 24 hrs by MTT assay; format: functional, cell-based; conditions: SK-OV-3, 24 h; in short: as §1
LoVo = assay: Cytotoxicity against human LoVo cells assessed as cell viability after 24 hrs by MTT assay; format: functional, cell-based; in short: as §1
[4] = Cytotoxicity against human T24 cells assessed as cell viability after 24 hrs by MTT assay; format: functional, cell-based; conditions: T-24, 24 h; in short: as §1
K562 = assay: Cytotoxicity against human K562 cells assessed as cell viability after 24 hrs by MTT assay; format: functional, cell-based; conditions: K562, 24 h; in short: as §1
[5] = Cytotoxicity against human HL60 cells assessed as cell viability after 24 hrs by MTT assay; format: functional, cell-based; conditions: HL-60, 24 h; in short: as §1
[6] = Cytotoxicity against human SH-SY5Y cells assessed as cell viability after 24 hrs by MTT assay; format: functional, cell-based; in short: as §1
[7] = Cytotoxicity against human A172 cells assessed as cell viability after 24 hrs by MTT assay; format: functional, cell-based; conditions: A 172, 24 h; in short: as §1
[8] = Cytotoxicity against human Saos2 cells assessed as cell viability after 24 hrs by MTT assay; format: functional, cell-based; conditions: SAOS-2, 24 h; in short: as §1

Structure (SMILES)	IC50 [1] [µM]	IC50 (DU-145) [µM]	IC50 (LNCaP) [µM]	IC50 [2] [µM]	IC50 (MDA-MB-231) [µM]	IC50 (NCI-H1299) [µM]	IC50 [3] [µM]	IC50 (LoVo) [µM]	IC50 [4] [µM]	IC50 (K562) [µM]	IC50 [5] [µM]	IC50 [6] [µM]	IC50 [7] [µM]	IC50 [8] [µM]
C=C1C[C@]23C[C@H]1CC[C@H]2[C@@]1(C)[C@H](C[C@H]3OC(C)=O)C(C)(C)CC[C@@H]1O	> 50	> 50	> 50	> 50	> 50	> 50	> 50	> 50	> 50	> 50	> 50	> 50	> 50	> 50
C=C1[C@@H]2CC[C@H]3[C@]4(C)CCCC(C)(C)[C@H]4[C@@H](O)C[C@]3(C2)[C@@H]1O	> 50	> 50	> 50	> 50	> 50	> 50	> 50	> 50	> 50	> 50	> 50	> 50	> 50	> 50
C=C1[C@@H]2C[C@H](O)[C@H]3[C@]4(C)CCCC(C)(C)[C@H]4CC[C@]3(C2)[C@@H]1O	> 50	> 50	> 50	> 50	> 50	> 50	> 50	> 50	> 50	> 50	> 50	> 50	> 50	> 50
C[C@@H]1C(=O)[C@H]2C[C@]1(O)CC1=C2[C@]2(C)CCC[C@](C)(C=O)[C@H]2CC1	> 50	> 50	> 50	> 50	> 50	> 50	> 50	> 50	> 50	> 50	> 50	> 50	> 50	> 50
C=C1C[C@]23C[C@H]1CC[C@H]2[C@@]1(C)[C@H](C[C@H]3O)C(C)(C)CC[C@@H]1O	> 50	> 50	> 50	> 50	> 50	> 50	> 50	> 50	> 50	> 50	> 50	> 50	> 50	> 50
C=C1[C@@H]2CC[C@H]3[C@]4(C)CCCC(C)(C)[C@H]4CC[C@]3(C2)[C@@H]1O	> 50	> 50	> 50	> 50	> 50	> 50	> 50	> 50	> 50	> 50	> 50	> 50	> 50	> 50
C=C1[C@@H]2CC[C@@H]3[C@@](CC[C@@H]4C(C)(C)CC[C@H](O)[C@]43C)(C2)[C@@H]1O	> 50	> 50	> 50	> 50	> 50	> 50	> 50	> 50	> 50	> 50	> 50	> 50	> 50	> 50
C=C1[C@@H]2CC(=O)[C@H]3[C@]4(C)CCCC(C)(C)[C@H]4C[C@@H](O)[C@]3(C2)[C@@H]1O	> 50	> 50	> 50	> 50	> 50	> 50	> 50	> 50	> 50	> 50	> 50	> 50	> 50	> 50
C=C1C(O)[C@@]23CC[C@H]4[C@@](C)(CCC[C@@]4(C)C(=O)OCCBr)[C@@H]2CC[C@]1(O)C3 (stereo not given in full)	> 50	> 50	> 50	> 50	> 50	> 50	> 50	> 50	> 50	> 50	> 50	> 50	> 50	> 50
C=C1C[C@]23C[C@H]1CC[C@H]2[C@]1(C)CCCC(C)(C)[C@H]1C[C@H]3O	> 50	> 50	> 50	> 50	> 50	> 50	> 50	> 50	> 50	> 50	> 50	> 50	> 50	> 50
C=C1C(=O)[C@@]23CC[C@@H]4[C@@](C)(CO)CCC[C@@]4(C)C2=CC[C@@H]1C3	21.5	31	16.3	39.3	32	14.5	22.3	11.2	17.7	13.8	4.7	9.8	20.3	14
C=C1[C@@H]2CC[C@H]3[C@]4(C)CCCC(C)(C)[C@H]4C[C@@H](O)[C@]3(C2)[C@H]1O	> 50	> 50	> 50	> 50	> 50	> 50	> 50	> 50	> 50	> 50	> 50	> 50	> 50	> 50
C=C1C(=O)[C@@]23CC[C@@H]4[C@](C)(CO)CCC[C@@]4(C)C2=CC[C@]1(O)C3	6.6	8.3	12.8	13.2	15.5	19	11.3	18.4	13.2	10.4	6.7	4.9	13	15.8
C=C1C(=O)[C@@]23CC[C@@H]4C(C)(C)CCC[C@@]4(C)[C@@H]2[C@@H](O)C[C@@H]1C3	1.9	4.5	2.5	5.2	4.8	2.6	1.7	1.4	2.1	1.5	0.9	0.7	3.2	1.4
C=C1C(=O)[C@H]2C[C@@H]1CC1=C2[C@]2(C)CCC[C@](C)(CO)[C@H]2CC1	> 50	> 50	> 50	> 50	> 50	> 50	> 50	35.2	49.1	41.7	23.6	33.8	> 50	35.5
